Experimental data taken from ChEMBL document CHEMBL4814057, “4-4-(Anilinomethyl)-3-[4-(trifluoromethyl)phenyl]-1H-pyrazol-1-ylbenzoic acid derivatives as potent anti-gram-positive bacterial agents” (Eur J Med Chem, 2021).

Tested on: Staphylococcus aureus
Assay: Inhibition of lipid synthesis in Staphylococcus aureus ATCC 29213 at 8 times MIC measured by liquid scintillation counter
Type: functional
How it was run: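 Early-exponential S. aureus ATCC 29213 in CAMHBII exposed to drug at 8x MIC in triplicate tubes. Lipids extracted with chloroform/water. Organic phase dried and counted by liquid scintillation.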

C/C=C/C/C=C/CCC(=O)[C@H]1O[C@H]1C(N)=O [CERULENIN]
inhibition (INH): 71.9%
